Laboratory results reported in ChEMBL document CHEMBL1136055, “3-Heteroaryl-2-pyridones: benzodiazepine site ligands with functional delectivity for alpha 2/alpha 3-subtypes of human GABA(A) receptor-ion channels” (J Med Chem, 2002).

Key:
[1] = molecular target: GABA-A receptor; alpha-3/beta-3/gamma-2 (Homo sapiens) (UniProt P18507+P28472+P34903); experiment: Modulatory effect on coapplication with GABA at human Gamma-aminobutyric acid A receptor alpha-3-beta-3-gamma-2 in Xenopus oocytes.; format: cell-based; settings: Oocyte
How it was run: (§1)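 Two-electrode voltage clamp of Xenopus oocytes transiently expressing human α1, α2 or α3 β3γ2S receptors. Test compound is co-applied with GABA at its EC20 (GABA range 4-30 µM). Result is the % change in GABA current, mean (SEM), n = 3-7, at the stated test compound concentration (µM).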

[2] = molecular target: T1, GABA-A receptor; alpha-2/beta-3/gamma-2 (Homo sapiens, UniProt P18507+P28472+P47869); experiment: Displacement of [3H]Ro-151788 from human Gamma-aminobutyric acid A receptor alpha-2-beta-3-gamma-2 stably expressed in L(tk-) cells; format: cell-based
T1 sequence (P18507 whole entry): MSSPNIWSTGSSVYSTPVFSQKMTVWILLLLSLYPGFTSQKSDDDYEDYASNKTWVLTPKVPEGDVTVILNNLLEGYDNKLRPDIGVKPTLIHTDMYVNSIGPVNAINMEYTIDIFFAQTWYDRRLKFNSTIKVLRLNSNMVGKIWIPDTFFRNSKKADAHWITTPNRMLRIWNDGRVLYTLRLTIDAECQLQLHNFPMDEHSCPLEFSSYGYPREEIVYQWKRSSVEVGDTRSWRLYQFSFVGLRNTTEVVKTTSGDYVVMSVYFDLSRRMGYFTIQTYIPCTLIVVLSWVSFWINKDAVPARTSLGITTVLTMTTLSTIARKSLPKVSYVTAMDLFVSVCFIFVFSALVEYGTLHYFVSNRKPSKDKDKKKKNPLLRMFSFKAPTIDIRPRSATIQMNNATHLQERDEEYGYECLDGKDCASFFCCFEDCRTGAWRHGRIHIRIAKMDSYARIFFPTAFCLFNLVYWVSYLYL
T1 sequence (P28472 whole entry): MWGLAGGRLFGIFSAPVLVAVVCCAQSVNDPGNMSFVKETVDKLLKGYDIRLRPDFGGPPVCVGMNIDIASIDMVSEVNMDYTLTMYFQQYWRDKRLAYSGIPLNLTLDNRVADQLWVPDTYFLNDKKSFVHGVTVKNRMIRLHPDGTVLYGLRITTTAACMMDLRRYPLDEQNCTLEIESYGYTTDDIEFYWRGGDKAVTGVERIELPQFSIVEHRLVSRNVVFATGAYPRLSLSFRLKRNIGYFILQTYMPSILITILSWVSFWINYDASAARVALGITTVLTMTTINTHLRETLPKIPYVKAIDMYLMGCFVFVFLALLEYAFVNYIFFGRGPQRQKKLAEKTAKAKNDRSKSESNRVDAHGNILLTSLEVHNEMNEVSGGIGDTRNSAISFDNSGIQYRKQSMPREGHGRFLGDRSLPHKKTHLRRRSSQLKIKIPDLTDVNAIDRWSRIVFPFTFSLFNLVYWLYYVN
T1 sequence (P47869 whole entry): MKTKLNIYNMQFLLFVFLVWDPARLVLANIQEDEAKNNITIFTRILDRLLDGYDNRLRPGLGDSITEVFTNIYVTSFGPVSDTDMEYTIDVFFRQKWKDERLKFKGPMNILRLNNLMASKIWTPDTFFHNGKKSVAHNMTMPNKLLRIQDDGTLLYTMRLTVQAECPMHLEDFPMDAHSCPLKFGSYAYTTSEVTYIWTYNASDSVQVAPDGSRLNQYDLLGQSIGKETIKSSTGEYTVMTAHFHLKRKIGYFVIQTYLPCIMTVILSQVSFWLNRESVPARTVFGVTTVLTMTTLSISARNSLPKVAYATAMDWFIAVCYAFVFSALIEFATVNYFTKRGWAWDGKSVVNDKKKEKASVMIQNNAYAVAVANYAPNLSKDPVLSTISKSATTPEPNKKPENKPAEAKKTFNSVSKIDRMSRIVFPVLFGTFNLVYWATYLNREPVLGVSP
How it was run: (§2)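 Competition binding against [3H]Ro15-1788 on cloned human α1/α2/α3/α5 β3γ2S receptors stably expressed in L(tk-) cells. Six to eight test concentrations spaced in half-log steps. Ki given as mean (SEM), n = 3-5, reported to two significant figures.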

[3] = molecular target: T2, GABA-A receptor; alpha-3/beta-3/gamma-2 (Homo sapiens, UniProt P18507+P28472+P34903); experiment: Binding affinity by displacement of [3H]Ro-151788 from recombinant human gamma-aminobutyric-acid A receptor alpha3,beta3,gamma2 stably expressed in L cells; format: cell-based; how it was run: as §2
T2 sequence (P18507 whole entry): T1 sequence (P18507 whole entry)
T2 sequence (P28472 whole entry): T1 sequence (P28472 whole entry)
T2 sequence (P34903 whole entry): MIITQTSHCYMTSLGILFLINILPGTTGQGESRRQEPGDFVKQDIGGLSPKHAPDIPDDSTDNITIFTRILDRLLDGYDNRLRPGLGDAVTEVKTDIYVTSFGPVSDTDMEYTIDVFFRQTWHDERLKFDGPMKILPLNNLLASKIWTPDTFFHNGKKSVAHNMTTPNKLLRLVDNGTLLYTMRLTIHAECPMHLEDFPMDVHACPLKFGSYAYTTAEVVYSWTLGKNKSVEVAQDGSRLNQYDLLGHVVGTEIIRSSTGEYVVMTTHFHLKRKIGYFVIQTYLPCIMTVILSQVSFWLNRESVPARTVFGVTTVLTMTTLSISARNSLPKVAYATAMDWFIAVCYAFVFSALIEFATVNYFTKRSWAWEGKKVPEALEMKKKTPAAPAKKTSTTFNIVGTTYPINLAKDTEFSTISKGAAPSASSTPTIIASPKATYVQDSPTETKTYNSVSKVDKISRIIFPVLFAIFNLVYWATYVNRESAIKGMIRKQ

[4] = molecular target: T3, GABA-A receptor; alpha-5/beta-3/gamma-2 (Homo sapiens, UniProt P18507+P28472+P31644); experiment: Inhibition of [3H]Ro-151788 binding to human GABA A receptor (alpha-5-beta-3-gamma-2) stably expressed in L(tk-) cells.; format: cell-based; how it was run: as §2
T3 sequence (P18507 whole entry): T1 sequence (P18507 whole entry)
T3 sequence (P28472 whole entry): T1 sequence (P28472 whole entry)
T3 sequence (P31644 whole entry): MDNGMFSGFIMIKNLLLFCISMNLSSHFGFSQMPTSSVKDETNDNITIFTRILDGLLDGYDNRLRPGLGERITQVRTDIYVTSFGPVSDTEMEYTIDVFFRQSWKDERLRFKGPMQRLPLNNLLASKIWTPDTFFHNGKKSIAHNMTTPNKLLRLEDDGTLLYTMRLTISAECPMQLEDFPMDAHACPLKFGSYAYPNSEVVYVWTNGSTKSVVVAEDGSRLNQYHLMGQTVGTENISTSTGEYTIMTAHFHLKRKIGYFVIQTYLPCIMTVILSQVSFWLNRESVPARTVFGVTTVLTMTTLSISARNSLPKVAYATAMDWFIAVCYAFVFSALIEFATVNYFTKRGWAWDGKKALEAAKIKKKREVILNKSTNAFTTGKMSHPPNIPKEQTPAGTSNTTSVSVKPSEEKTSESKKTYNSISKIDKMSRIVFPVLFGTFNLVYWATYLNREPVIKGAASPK

[5] = molecular target: T4, GABA-A receptor; alpha-1/beta-3/gamma-2 (Homo sapiens, UniProt P14867+P18507+P28472); experiment: Inhibition of [3H]Ro-151788 binding to human GABA A receptor (alpha-1-beta-3-gamma-2) stably expressed in L(tk-) cells.; format: cell-based
T4 sequence (P14867 whole entry): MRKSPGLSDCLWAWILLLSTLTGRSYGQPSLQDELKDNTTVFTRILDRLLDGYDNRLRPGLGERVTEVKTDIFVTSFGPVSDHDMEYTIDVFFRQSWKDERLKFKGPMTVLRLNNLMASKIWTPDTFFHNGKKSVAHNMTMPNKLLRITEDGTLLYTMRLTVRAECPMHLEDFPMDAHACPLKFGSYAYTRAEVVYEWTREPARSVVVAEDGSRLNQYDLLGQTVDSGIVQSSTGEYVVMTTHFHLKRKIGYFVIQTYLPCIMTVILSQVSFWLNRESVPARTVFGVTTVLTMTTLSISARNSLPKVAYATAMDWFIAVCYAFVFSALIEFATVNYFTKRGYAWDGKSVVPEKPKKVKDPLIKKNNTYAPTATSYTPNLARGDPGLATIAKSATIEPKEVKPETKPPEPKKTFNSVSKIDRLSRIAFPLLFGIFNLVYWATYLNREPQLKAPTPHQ
T4 sequence (P18507 whole entry): T1 sequence (P18507 whole entry)
T4 sequence (P28472 whole entry): T1 sequence (P28472 whole entry)

[6] = molecular target: T5, GABA-A receptor; alpha-1/beta-3/gamma-2 (Homo sapiens) (UniProt P14867+P18507+P28472); experiment: Modulatory effect on coapplication with GABA at human Gamma-aminobutyric acid A receptor alpha-1-beta-3-gamma-2 expressed in Xenopus oocytes; format: cell-based; settings: Oocyte; how it was run: as §1
[7] = molecular target: GABA-A receptor; alpha-2/beta-3/gamma-2 (Homo sapiens) (UniProt P18507+P28472+P47869); experiment: Modulatory effect on coapplication with GABA at human Gamma-aminobutyric acid A receptor alpha-2-beta-3-gamma-2 expressed inXenopus oocytes; format: cell-based; settings: Oocyte; how it was run: as §1
[8] = molecular target: T4, GABA-A receptor; alpha-1/beta-3/gamma-2; experiment: Displacement of [3H]Ro-151788 from human GABA-A receptor alpha-1-beta-3-gamma-2 subunits expressed in L(tk-) cells (<50% inhibition at 100 uM); format: cell-based
[9] = molecular target: T4, GABA-A receptor; alpha-1/beta-3/gamma-2; experiment: Displacement of [3H]Ro-151788 from human GABA-A receptor alpha-1-beta-3-gamma-2 subunits expressed in L(tk-) cells (<50% inhibition at 10 uM); format: cell-based
[10] = molecular target: T5, GABA-A receptor; alpha-1/beta-3/gamma-2 (Homo sapiens); experiment: Modulatory effect on coapplication with GABA at human Gamma-aminobutyric acid A receptor alpha-1-beta-3-gamma-2 in Xenopus oocyte.; how it was run: as §1
[11] = molecular target: T3, GABA-A receptor; alpha-5/beta-3/gamma-2; experiment: Displacement of [3H]Ro-151788 from human GABA-A receptor alpha-5-beta-3-gamma-2 subunits expressed in L(tk-) cells; format: cell-based; how it was run: as §2
[12] = molecular target: T4, GABA-A receptor; alpha-1/beta-3/gamma-2; experiment: Displacement of [3H]Ro-151788 from human GABA-A receptor alpha-1-beta-3-gamma-2 subunits expressed in L(tk-) cells (<50% inhibition at 3 uM); format: cell-based
[13] = molecular target: T1, GABA-A receptor; alpha-2/beta-3/gamma-2; experiment: Displacement of [3H]Ro-151788 from human GABA-A receptor alpha-2-beta-3-gamma-2 subunits expressed in L(tk-) cells (<50% inhibition at 2 uM); format: cell-based
[14] = molecular target: T3, GABA-A receptor; alpha-5/beta-3/gamma-2; experiment: Displacement of [3H]Ro-151788 from human GABA-A receptor alpha-5-beta-3-gamma-2 subunits expressed in L(tk-) cells (<50% inhibition at 2 uM); format: cell-based

Structure (SMILES)	percent modulation of GABA EC20 response [1]	Ki [2]	Ki [3]	Ki [4]	Ki [5]	EC20 [6]	percent modulation of GABA EC20 response [7]	Ki [8]	Ki [9]	percent modulation of GABA EC20 response [10]	Ki [11]	Ki [12]	Ki [13]	Ki [14]
COc1ccc(-c2cc(C#N)c(O)nc2-c2ccc(N(C)C)cc2)cc1		> 30 µM	> 30 µM	> 0.667 µM				> 30 µM						
COC(=O)c1cc(-c2ccc(OC)cc2)c(-c2ccc(N(C)C)cc2)n(C)c1=O	132%	0.6 µM	0.25 µM	> 0.667 µM			81%		> 3 µM	181%				
COc1ccc(-c2cc(C#N)c(=O)n(C)c2-c2ccc(N(C)C)cc2)cc1	8%	1.8 µM	0.86 µM				-16%			7%				> 0.667 µM

Further lines, results first:

percent modulation of GABA EC20 response [1]	Ki [2]	Ki [3]	Ki [4]	Ki [5]	EC20 [6]	percent modulation of GABA EC20 response [7]	Ki [8]	Ki [9]	percent modulation of GABA EC20 response [10]	Ki [11]	Ki [12]	Ki [13]	Ki [14]	Structure (SMILES)
36%	0.023 µM	0.015 µM	0.35 µM	0.03 µM	9%	15%								COc1ccc(-c2cc(-c3cccs3)c(=O)n(C)c2-c2ccncc2)cc1
		> 1 µM								> 0.667 µM	> 1 µM	> 0.667 µM		COc1ccc(-c2cc(-c3nc(C)no3)c(=O)n(C)c2-c2ccncc2)cc1
